Assay [1] deals with T1, MAP kinase-interacting serine/threonine-protein kinase 2 (Homo sapiens, UniProt Q9HBH9). In words: Inhibition of MNK2.
Assay [2] deals with Cyclin-dependent kinase 5 (Homo sapiens, UniProt Q00535). Nature of the assay: Inhibition of CDK5.
Assay [3] has as its target T2, Protein kinase C epsilon type (Homo sapiens) (UniProt Q02156).
T2 sequence (whole entry): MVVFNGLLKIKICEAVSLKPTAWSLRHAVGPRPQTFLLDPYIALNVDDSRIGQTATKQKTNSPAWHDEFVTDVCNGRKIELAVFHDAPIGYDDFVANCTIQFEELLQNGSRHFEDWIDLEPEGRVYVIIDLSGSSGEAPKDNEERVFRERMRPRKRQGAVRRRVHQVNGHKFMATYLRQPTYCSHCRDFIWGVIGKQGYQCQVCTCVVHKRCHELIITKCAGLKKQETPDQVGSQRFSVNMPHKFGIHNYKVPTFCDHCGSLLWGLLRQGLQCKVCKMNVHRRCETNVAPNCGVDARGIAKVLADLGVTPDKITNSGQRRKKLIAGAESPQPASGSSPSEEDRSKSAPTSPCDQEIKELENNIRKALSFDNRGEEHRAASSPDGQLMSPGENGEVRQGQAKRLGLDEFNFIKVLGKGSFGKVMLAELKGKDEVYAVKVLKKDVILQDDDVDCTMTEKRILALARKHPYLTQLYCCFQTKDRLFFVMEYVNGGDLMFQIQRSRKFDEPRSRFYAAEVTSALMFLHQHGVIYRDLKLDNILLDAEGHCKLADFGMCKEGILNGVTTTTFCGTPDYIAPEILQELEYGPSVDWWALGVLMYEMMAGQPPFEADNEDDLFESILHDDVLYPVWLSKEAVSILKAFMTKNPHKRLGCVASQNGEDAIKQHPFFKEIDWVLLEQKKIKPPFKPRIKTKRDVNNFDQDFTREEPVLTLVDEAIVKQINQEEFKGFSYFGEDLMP
In words: Inhibition of PRKCE assessed as enzyme activity at 10 uM relative to control. The arrangement: scale not given: the % may be the effect or the level left. Summed up:
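Single-point test at 10 μM in a 96-kinase screening panel. Reported as % of a DMSO negative control, where a lower value means stronger inhibition.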

The target in assay [4] is Cyclin-dependent kinase 2/cyclin A (Homo sapiens, UniProt P24941). Nature of the assay: Inhibition of CDK2/cyclin A using 5-FAM-GGGPATPKKAKKL-COOH as substrate after 1 hr by IMAP assay. It counts as protein-complex assay. Summed up: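 IMAP fluorescence-polarization assay on CDK2/cyclin A. IC50 taken from dose–response curves, given as average ± SD of three independent experiments, or the mean of two for one compound.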

Assay [5] concerns the target T1, MAP kinase-interacting serine/threonine-protein kinase 2. Nature of the assay: Inhibition of MNK2 using 5-FAM-TATKSGSTTKNRFVV-NH2 as substrate preincubated for 1 hr prior substrate addition measured after 2 hrs by IMAP assay.
Assay [6] addresses T3, Serine/threonine-protein kinase PLK4 (Homo sapiens, UniProt O00444).
T3 sequence (O00444 whole entry): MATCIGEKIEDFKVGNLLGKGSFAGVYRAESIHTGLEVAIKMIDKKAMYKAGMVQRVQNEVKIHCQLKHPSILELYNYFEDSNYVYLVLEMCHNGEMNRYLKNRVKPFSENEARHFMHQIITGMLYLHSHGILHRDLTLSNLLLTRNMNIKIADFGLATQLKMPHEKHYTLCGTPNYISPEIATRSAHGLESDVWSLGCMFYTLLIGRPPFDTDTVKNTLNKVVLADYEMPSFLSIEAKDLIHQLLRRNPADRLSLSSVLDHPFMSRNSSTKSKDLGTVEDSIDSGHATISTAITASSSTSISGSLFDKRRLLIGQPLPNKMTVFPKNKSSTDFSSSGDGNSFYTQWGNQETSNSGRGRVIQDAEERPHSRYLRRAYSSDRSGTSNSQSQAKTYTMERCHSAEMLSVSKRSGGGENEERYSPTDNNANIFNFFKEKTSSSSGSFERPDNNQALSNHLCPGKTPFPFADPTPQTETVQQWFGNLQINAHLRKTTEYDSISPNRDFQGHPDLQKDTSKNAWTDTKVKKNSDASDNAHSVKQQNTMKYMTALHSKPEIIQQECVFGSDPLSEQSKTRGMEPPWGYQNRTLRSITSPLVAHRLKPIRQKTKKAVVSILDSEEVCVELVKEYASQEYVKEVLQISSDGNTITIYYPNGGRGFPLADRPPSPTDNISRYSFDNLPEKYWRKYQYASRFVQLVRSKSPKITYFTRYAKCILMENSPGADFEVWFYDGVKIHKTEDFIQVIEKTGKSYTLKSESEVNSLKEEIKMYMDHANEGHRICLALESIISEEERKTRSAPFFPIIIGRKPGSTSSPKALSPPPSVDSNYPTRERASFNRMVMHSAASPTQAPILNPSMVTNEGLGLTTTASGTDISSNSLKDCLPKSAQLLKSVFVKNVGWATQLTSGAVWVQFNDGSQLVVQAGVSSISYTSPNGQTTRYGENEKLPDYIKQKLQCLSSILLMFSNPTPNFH
In words: Inhibition of PLK4.

The target of assay [7] is T4, Receptor-type tyrosine-protein kinase FLT3 (Homo sapiens, UniProt P36888).
T4 sequence (P36888 whole entry): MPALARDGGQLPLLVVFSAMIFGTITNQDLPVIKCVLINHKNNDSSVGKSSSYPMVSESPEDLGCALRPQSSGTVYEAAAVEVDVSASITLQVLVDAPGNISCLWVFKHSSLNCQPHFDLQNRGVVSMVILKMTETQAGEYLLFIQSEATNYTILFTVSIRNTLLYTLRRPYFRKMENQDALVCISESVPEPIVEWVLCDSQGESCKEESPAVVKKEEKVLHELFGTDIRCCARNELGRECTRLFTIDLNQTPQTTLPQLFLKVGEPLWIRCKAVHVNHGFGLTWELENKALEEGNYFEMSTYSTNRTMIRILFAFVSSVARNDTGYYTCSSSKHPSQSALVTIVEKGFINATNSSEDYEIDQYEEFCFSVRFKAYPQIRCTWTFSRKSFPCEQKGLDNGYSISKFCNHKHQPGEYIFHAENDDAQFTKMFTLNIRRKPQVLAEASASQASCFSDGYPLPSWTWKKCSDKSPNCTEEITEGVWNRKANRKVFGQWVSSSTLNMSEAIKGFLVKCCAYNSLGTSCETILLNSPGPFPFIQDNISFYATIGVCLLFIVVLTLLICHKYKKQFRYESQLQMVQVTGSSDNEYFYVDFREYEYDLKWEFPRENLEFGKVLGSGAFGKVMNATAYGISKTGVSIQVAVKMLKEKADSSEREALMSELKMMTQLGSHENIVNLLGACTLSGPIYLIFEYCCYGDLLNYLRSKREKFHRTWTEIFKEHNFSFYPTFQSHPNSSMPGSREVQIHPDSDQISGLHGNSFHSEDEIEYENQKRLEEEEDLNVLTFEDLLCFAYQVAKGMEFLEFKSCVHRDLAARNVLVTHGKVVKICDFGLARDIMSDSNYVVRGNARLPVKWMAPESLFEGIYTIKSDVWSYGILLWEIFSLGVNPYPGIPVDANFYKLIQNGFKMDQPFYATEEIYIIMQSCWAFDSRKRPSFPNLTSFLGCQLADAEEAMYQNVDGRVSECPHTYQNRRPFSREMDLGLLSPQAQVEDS
In words: Inhibition of FLT3.

Molecules are shown by their SMILES. pIC50, pKd: −log10 of the molar value.

T1 sequence (Q9HBH9 whole entry): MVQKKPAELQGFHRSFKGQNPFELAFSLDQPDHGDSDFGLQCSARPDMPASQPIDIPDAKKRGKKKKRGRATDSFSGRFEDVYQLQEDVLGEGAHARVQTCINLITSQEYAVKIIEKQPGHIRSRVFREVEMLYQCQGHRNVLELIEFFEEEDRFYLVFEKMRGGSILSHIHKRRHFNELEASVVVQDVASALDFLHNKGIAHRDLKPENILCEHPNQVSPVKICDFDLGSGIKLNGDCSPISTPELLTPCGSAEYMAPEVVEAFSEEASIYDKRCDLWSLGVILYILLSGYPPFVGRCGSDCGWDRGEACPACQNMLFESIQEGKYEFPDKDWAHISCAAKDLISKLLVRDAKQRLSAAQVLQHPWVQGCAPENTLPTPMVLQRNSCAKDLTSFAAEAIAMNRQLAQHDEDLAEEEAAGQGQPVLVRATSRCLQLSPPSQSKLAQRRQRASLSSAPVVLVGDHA
Chain of Cyclin-dependent kinase 5 (Q00535 whole entry): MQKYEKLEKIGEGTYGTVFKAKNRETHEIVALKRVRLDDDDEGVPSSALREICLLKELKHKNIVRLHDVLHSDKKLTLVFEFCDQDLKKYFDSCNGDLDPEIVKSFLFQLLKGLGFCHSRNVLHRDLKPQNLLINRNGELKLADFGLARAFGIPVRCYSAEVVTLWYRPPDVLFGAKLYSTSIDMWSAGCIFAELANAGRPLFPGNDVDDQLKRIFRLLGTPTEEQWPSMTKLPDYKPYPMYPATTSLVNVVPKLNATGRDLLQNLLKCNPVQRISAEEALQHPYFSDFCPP

For orientation: pKd means the negative decadic logarithm of the Kd, by convention in mol/L. The pIC50 is the negative decadic logarithm of the IC50, by convention in mol/L. Take `C[C@H]1C/C=C/[C@@H](O)[C@@H](O)CC/C=C/c2cc(O)cc(O)c2C(=O)O1` [AIGIALOMYCIN D]: the pKd in assay [1] is 6.80; in assay [6], 6.59; in assay [7] it was 6.52. For the same compound, the pIC50 in assay [2] was 5.22; in assay [4], 4.68; in assay [5] it was 6.35. For the same compound, the Activity in assay [3] came to 7.2%.
